These results are taken from ChEMBL document CHEMBL1152975, “Design and synthesis of orally bioavailable serum and glucocorticoid-regulated kinase 1 (SGK1) inhibitors” (Bioorg Med Chem Lett, 2009).

Test system in one series: not listed separately
The series can be described thus: Dissociation constant, pKa of the compound.
Conditions: not given
In kind it is physicochemical.
One may read the pKa as the pH at which an ionisable group is half protonated. High values mean a weaker acid or stronger base, low ones a stronger acid or weaker base. As for `O=C(O)c1ccc(-c2c[nH]c3ncc(-c4ccccc4)cc23)cc1`, the pKa was 4.2.
Same read-out and setting: under `c1ccc(-c2cnc3[nH]cc(-c4ccc(-c5nnn[nH]5)cc4)c3c2)cc1` stands 4.9.

Test system in the next series: not listed separately
The series can be described thus: Plasma clearance in rat by discrete study.
Conditions: not given
Type of series: ADME, organism-based. The essentials: (§1)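 Each compound was dosed on its own (discrete study) to rats, iv and orally. Clearance, Vdss and terminal half-life come from the iv arm; oral AUC0–t and dose-normalized AUC0–t come from the oral arm.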
By clearance is commonly meant a measure of how efficiently the substance is removed, as volume per time. In the case of `O=C(O)Cc1ccc(-c2c[nH]c3ncc(-c4ccc5ccccc5c4)cc23)cc1`, the clearance was found to be 21.3 mL/min/kg.
On the same count and under the same terms, under `O=C(O)c1ccc(-c2c[nH]c3ncc(-c4ccccc4)cc23)cc1` stands 64.4 mL/min/kg.

The target of the next series is T1, Serine/threonine-protein kinase Sgk1 (Homo sapiens, UniProt O00141).
T1 sequence (O00141 whole entry): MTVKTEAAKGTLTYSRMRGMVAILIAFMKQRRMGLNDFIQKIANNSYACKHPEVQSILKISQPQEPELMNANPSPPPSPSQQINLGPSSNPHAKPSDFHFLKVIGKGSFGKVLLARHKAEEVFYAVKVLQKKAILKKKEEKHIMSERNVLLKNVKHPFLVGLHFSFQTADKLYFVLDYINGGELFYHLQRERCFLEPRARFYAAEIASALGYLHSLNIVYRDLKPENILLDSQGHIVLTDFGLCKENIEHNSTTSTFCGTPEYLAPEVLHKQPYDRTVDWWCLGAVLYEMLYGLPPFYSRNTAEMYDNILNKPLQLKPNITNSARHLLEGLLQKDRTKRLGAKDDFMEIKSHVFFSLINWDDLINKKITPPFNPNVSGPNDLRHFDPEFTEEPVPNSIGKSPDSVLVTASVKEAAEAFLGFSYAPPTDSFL
The series can be described thus: Inhibition of SGK1-mediated epithelial sodium channel activity in human M-1 cells assessed as short circuit current by whole cell electrophysiological transepithelial experiment. In kind it is cell-based.
Conditions: not given
Broadly, the IC50 is the concentration that gives 50% inhibition. `O=C(O)Cc1ccc(-c2c[nH]c3ncc(-c4ccc5ccccc5c4)cc23)cc1`: the IC50 is 880 nM.
The same measure, in the same setting: under `CC(C)(C(=O)O)c1ccc(-c2c[nH]c3ncc(-c4ccc5ccccc5c4)cc23)cc1` stands 870 nM; under `CC(C)Cc1cc(-c2c[nH]c3ncc(-c4ccccc4)cc23)ccc1C(=O)O`, 580 nM; under `CCc1cc(-c2c[nH]c3ncc(-c4ccccc4)cc23)ccc1C(=O)O`, 710 nM.
Still for that read-out and setting: under `CC(C)(C(=O)O)c1ccc(-c2c[nH]c3ncc(-c4ccccc4)cc23)cc1` stands 1460 nM; under `O=C(O)c1ccc(-c2c[nH]c3ncc(-c4ccccc4)cc23)cc1`, 1300 nM.
Regarding `CC(C)(C(=O)O)c1ccc(-c2c[nH]c3ncc(-c4cccc(C#N)c4)cc23)cc1`, the IC50 worked out at 2000 nM.

Test system in a further series: not listed separately
The series can be described thus: Terminal half life in iv dosed rat by cassette dosing. In kind it is ADME, organism-based. To be noted: in vivo, read-out: beta t1/2. Summed up: (§2)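 Rats were given a cassette of four compounds as one mixture, dosed iv and orally. Clearance, Vdss and terminal half-life come from the iv arm; oral AUC0–t and dose-normalized AUC0–t come from the oral arm.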
As for `CC(C)(C(=O)O)c1ccc(-c2c[nH]c3ncc(-c4ccc5ccccc5c4)cc23)cc1`, the half-life turned out to be 4.4 h.
Still for that read-out and setting: under `O=C(O)c1ccc(-c2c[nH]c3ncc(-c4ccccc4)cc23)cc1C1CCCC1` [GSK-650394] stands 1.58 h; under `CC(C)Cc1cc(-c2c[nH]c3ncc(-c4ccccc4)cc23)ccc1C(=O)O`, 1.17 h; under `CCc1cc(-c2c[nH]c3ncc(-c4ccccc4)cc23)ccc1C(=O)O`, 1.62 h.
As to `CC(C)(C(=O)O)c1ccc(-c2c[nH]c3ncc(-c4cccc(C#N)c4)cc23)cc1`, the half-life came out at 8.13 h.

Another series concerns Rattus norvegicus. Nature of the series: Dose normalized AUC (0 to t) in po dosed rat by discrete study. Type of series: ADME, organism-based. To be noted: in vivo. The essentials: as §1
Molecule `O=C(O)Cc1ccc(-c2c[nH]c3ncc(-c4ccc5ccccc5c4)cc23)cc1` gave an AUC of 225 ng·h/mL/mg/kg.
Still for that read-out and setting: under `O=C(O)c1ccc(-c2c[nH]c3ncc(-c4ccccc4)cc23)cc1` stands 154 ng·h/mL/mg/kg.

Test system in the next series: not listed separately
Nature of the series: Volume of distribution at steady state in rat by cassette dosing. In kind it is ADME, organism-based. To be noted: in vivo, read-out: Vdss. The essentials: as §2
Regarding `CC(C)(C(=O)O)c1ccc(-c2c[nH]c3ncc(-c4ccc5ccccc5c4)cc23)cc1`, the Vd came to 0.67 L/kg.
Still for that read-out and setting: under `O=C(O)c1ccc(-c2c[nH]c3ncc(-c4ccccc4)cc23)cc1C1CCCC1` [GSK-650394] stands 0.77 L/kg; under `CC(C)Cc1cc(-c2c[nH]c3ncc(-c4ccccc4)cc23)ccc1C(=O)O`, 0.62 L/kg.
In the case of `CCc1cc(-c2c[nH]c3ncc(-c4ccccc4)cc23)ccc1C(=O)O`, the Vd is 0.43 L/kg.
On the same count and under the same terms, under `CC(C)(C(=O)O)c1ccc(-c2c[nH]c3ncc(-c4cccc(C#N)c4)cc23)cc1` stands 2.5 L/kg.

A further series has as its target T1, Serine/threonine-protein kinase Sgk1. Nature of the series: Inhibition of SGK1 by fluorescence polarization assay.
Conditions: not given
In general terms: Polarisation of emitted light reports the rotation of a fluorescent probe.
On to `COC(=O)c1ccc(-c2c[nH]c3ncc(-c4ccccc4)cc23)cc1`, for which the IC50 was found to be 3160 nM.
Same read-out and setting: under `NCc1ccc(-c2c[nH]c3ncc(-c4ccccc4)cc23)cc1` stands 400 nM; under `CC(C(=O)O)c1ccc(-c2c[nH]c3ncc(-c4ccc5ccccc5c4)cc23)cc1` (centres undefined), 125 nM; under `CC(C)(C(=O)O)c1ccc(-c2c[nH]c3ncc(-c4ccc5ccccc5c4)cc23)cc1`, 63 nM.
Take `CC(C)Cc1cc(-c2c[nH]c3ncc(-c4ccccc4)cc23)ccc1C(=O)O`: inhibition was half-maximal at 5 nM (IC50).
The same measure, in the same setting: under `CCc1cc(-c2c[nH]c3ncc(-c4ccccc4)cc23)ccc1C(=O)O` stands 20 nM.
Still for that read-out and setting: under `CC(C)(C(=O)O)c1ccc(-c2c[nH]c3ncc(-c4ccccc4)cc23)cc1` stands 50 nM; under `CC(=O)c1ccc(-c2c[nH]c3ncc(-c4ccccc4)cc23)cc1`, 5000 nM; under `c1ccc(-c2cnc3[nH]cc(-c4ccc(-c5nnn[nH]5)cc4)c3c2)cc1`, 160 nM.
Same read-out and setting: under `CC(C)(C(=O)O)c1ccc(-c2c[nH]c3ncc(-c4cccc(C#N)c4)cc23)cc1` stands 40 nM.

Test system in the next series: not listed separately
Nature of the series: Volume of distribution at steady state in rat by discrete study. Type of series: ADME, organism-based. To be noted: in vivo, read-out: Vdss. Summed up: as §1
Consider `O=C(O)Cc1ccc(-c2c[nH]c3ncc(-c4ccc5ccccc5c4)cc23)cc1`, for which the Vd is 1.3 L/kg.
Same read-out and setting: under `O=C(O)c1ccc(-c2c[nH]c3ncc(-c4ccccc4)cc23)cc1` stands 8.8 L/kg.

Test system in the next series: not listed separately
The series can be described thus: AUC (0 to t) in po dosed rat by cassette dosing. In kind it is ADME, organism-based. To be noted: plasma. Summed up:
as §2
By AUC(0-t) is commonly meant exposure summed from dosing to a finite time, without extrapolation to infinity. A higher AUC(0-t) goes with more exposure. In the case of `CC(C)(C(=O)O)c1ccc(-c2c[nH]c3ncc(-c4ccc5ccccc5c4)cc23)cc1`, the AUC(0-t) turned out to be 4170 ng·h/mL.
The same measure, in the same setting: under `O=C(O)c1ccc(-c2c[nH]c3ncc(-c4ccccc4)cc23)cc1C1CCCC1` [GSK-650394] stands 313 ng·h/mL; under `CC(C)Cc1cc(-c2c[nH]c3ncc(-c4ccccc4)cc23)ccc1C(=O)O`, 373 ng·h/mL; under `CCc1cc(-c2c[nH]c3ncc(-c4ccccc4)cc23)ccc1C(=O)O`, 1500 ng·h/mL.
Same read-out and setting: under `CC(C)(C(=O)O)c1ccc(-c2c[nH]c3ncc(-c4cccc(C#N)c4)cc23)cc1` stands 1910 ng·h/mL.

Test system in another series: not listed separately
Nature of the series: AUC (0 to t) in po dosed rat by discrete study. Type of series: ADME, organism-based. To be noted: plasma. Summed up:
as §1
`O=C(O)Cc1ccc(-c2c[nH]c3ncc(-c4ccc5ccccc5c4)cc23)cc1` displayed an AUC(0-t) of 467 ng·h/mL.
The same measure, in the same setting: under `O=C(O)c1ccc(-c2c[nH]c3ncc(-c4ccccc4)cc23)cc1` stands 392 ng·h/mL.

Test system in the next series: not listed separately
Nature of the series: Plasma clearance in rat by cassette dosing. Type of series: ADME, organism-based.
Conditions: not given
Summed up:
as §2
In turn, `CC(C)(C(=O)O)c1ccc(-c2c[nH]c3ncc(-c4ccc5ccccc5c4)cc23)cc1` yielded a clearance of 4.32 mL/min/kg.
Take `O=C(O)c1ccc(-c2c[nH]c3ncc(-c4ccccc4)cc23)cc1C1CCCC1` [GSK-650394]: the clearance came to 25.7 mL/min/kg.
Same read-out and setting: under `CC(C)Cc1cc(-c2c[nH]c3ncc(-c4ccccc4)cc23)ccc1C(=O)O` stands 21.9 mL/min/kg; under `CCc1cc(-c2c[nH]c3ncc(-c4ccccc4)cc23)ccc1C(=O)O`, 9.4 mL/min/kg.
Still for that read-out and setting: under `CC(C)(C(=O)O)c1ccc(-c2c[nH]c3ncc(-c4cccc(C#N)c4)cc23)cc1` stands 6.56 mL/min/kg.

Another series has as its system Rattus norvegicus. Nature of the series: Dose normalized AUC (0 to t) in po dosed rat by cassette dosing. In kind it is ADME, organism-based. To be noted: in vivo. The essentials: as §2
With `CC(C)(C(=O)O)c1ccc(-c2c[nH]c3ncc(-c4ccc5ccccc5c4)cc23)cc1`, the AUC was determined as 2100 ng·h/mL/mg/kg.
On the same count and under the same terms, under `O=C(O)c1ccc(-c2c[nH]c3ncc(-c4ccccc4)cc23)cc1C1CCCC1` [GSK-650394] stands 134 ng·h/mL/mg/kg; under `CC(C)Cc1cc(-c2c[nH]c3ncc(-c4ccccc4)cc23)ccc1C(=O)O`, 176 ng·h/mL/mg/kg.
With `CCc1cc(-c2c[nH]c3ncc(-c4ccccc4)cc23)ccc1C(=O)O`, the AUC amounted to 600 ng·h/mL/mg/kg.
Take `CC(C)(C(=O)O)c1ccc(-c2c[nH]c3ncc(-c4cccc(C#N)c4)cc23)cc1`: the AUC is 905 ng·h/mL/mg/kg.

Test system in another series: not listed separately
Nature of the series: Terminal half life in iv dosed rat by discrete study. Type of series: ADME, organism-based. To be noted: in vivo, read-out: beta t1/2. Summed up:
as §1
As to `O=C(O)Cc1ccc(-c2c[nH]c3ncc(-c4ccc5ccccc5c4)cc23)cc1`, the half-life worked out at 4.22 h.
The same measure, in the same setting: under `O=C(O)c1ccc(-c2c[nH]c3ncc(-c4ccccc4)cc23)cc1` stands 9.4 h.
